RanGTP-Imp inh = inhibitors of RanGTP-importin-beta interaction, primary screen, biochemical, FRET, CFP-Ran, YFP-importin-beta, homogeneous. cell-free CFP-Ran/YFP-importin-beta FRET ratio. inhibition, % (test concentration not listed). 300,000 compounds, 1.1% hits. AID 2216;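 active = more than half of the replicate wells show a fall in the fluorescence ratio signal beyond about 16%, limit read from the data, passing the limit was not always enough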
Runt-SMMHC FRET = blocks binding of human RUNX1 Runt domain to CBFb-SMMHC; Q01196+Q13951; Cerulean-Runt/Venus-CBFb-SMMHC FRET ratio 530/480, 1 h; inhibition, % at 20 µM; 220,000 compounds, 0.74% hits; AID 1434;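 active = mean inhibition across duplicate retests at 20 µM reaching about 50%, limit read from the data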;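 also: inhibitors lower the FRET ratio by blocking Runt binding to CBFb-SMMHC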
Target sequence (Q01196 whole entry, looked up, the tested form may be a part): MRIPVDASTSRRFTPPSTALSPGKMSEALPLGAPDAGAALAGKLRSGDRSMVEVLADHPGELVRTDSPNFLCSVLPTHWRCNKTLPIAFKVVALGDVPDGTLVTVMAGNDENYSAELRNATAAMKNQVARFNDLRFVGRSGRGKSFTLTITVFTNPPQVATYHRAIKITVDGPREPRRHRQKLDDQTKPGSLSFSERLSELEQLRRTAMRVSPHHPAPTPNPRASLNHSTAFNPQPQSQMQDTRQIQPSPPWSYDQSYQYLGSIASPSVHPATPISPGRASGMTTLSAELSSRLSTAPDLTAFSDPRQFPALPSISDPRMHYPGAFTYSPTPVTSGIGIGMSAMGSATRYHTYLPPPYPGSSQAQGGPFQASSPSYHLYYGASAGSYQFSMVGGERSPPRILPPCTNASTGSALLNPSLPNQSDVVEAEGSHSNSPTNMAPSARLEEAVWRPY
Target sequence (Q13951 whole entry, looked up, the tested form may be a part): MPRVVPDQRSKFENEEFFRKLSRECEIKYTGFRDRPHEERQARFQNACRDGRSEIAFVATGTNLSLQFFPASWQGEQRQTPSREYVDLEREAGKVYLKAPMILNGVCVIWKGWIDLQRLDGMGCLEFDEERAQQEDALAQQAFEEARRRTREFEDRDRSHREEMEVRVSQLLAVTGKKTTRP
Hck Nef HTS = blocks Nef-activated human Hck kinase; 220,000 compounds, 0.68% hits; P08631; Recombinant Hck-YEEI plus Nef, Z-Lyte FRET kinase assay; AID 463187; inhibition, % at 20 µM;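 active = Hck-Nef kinase inhibition above about 50%, limit read from the data; inactive = inhibition below that limit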
Runt-CBFb FRET = inhibitors of human RUNX1 Runt domain binding to CBFb. 220,000 compounds, 0.46% hits. Q01196+Q13951. inhibition, % at 20 µM. Cerulean-Runt/Venus-CBFb FRET ratio 530/480, 1 h;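 active = inhibition over about 50% at 20 µM in the single-dose screen, limit read from the data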
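Assay system: Cerulean-Runt domain / Medium: Tris 50 mM pH 7.5, KCl, K2SO4, 0.01% BSA / Timing: protein complex preformed 1 h, compound exposure 1 h, room temperature, dark / Measured by: FRET, excitation 422 nm, emission at 530 and 480 nm / Evaluation: loss of energy transfer signal / Control set: 5 µM unlabeled CBFb as full-inhibition high control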
YIC counter = counter-screen for RanGTP-importin-beta inhibitors: YIC FRET probe | 1,000 compounds, 40% hits | shares compounds with RanGTP-Imp inh | AID 435026 | IC50, µM | Purified YIC probe, intramolecular FRET ratio YFP/CFP;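 active = fitted half-maximal inhibitory concentration no more than tenfold above the top dose tested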
Of the large screens only hits and unclear results are named; the others gave an inactive call (follow-up assays come after a bar, where shown). Most compounds without a hit are left out; they make up all but 1.9% or so of the library.

COc1cc(NC(=O)c2onc(C)c2Cl)cc(OC)c1OC	none (no result: Runt-SMMHC FRET, Hck Nef HTS, Runt-CBFb FRET)
O=C(CN1CCOCC1)NNc1c2ccccc2nc2ccccc12	RanGTP-Imp inh 19.1 | YIC counter inactive
N#Cc1cc(NCC2CCCO2)c([N+](=O)[O-])cc1C#N (stereo unspecified)	RanGTP-Imp inh 23 | YIC counter inactive
COCCCNC(=O)c1c(N)n(/N=C/c2cccnc2)c2nc3ccccc3nc12	none
Oc1ccc(/C=N/Nc2nccnc2Cl)cc1	none
Cn1nc(C(C)(C)C)cc1C(=O)Sc1cccc(Br)c1	none
CCOC(=O)c1c(NC(=O)C2CCCCC2)sc2c1CCN(CC)C2	RanGTP-Imp inh 20.4 (no result: Runt-SMMHC FRET, Hck Nef HTS, Runt-CBFb FRET) | YIC counter inactive
Cc1cccc(N2CCN(C(=O)COc3ccc4c(C)cc(=O)oc4c3C)CC2)c1C	none (no result: Runt-SMMHC FRET, Hck Nef HTS, Runt-CBFb FRET)
CCn1c(C(=O)O)c(S(=O)(=O)c2ccc(Cl)cc2)c2ccccc21	none (no result: Runt-SMMHC FRET, Hck Nef HTS, Runt-CBFb FRET)
Cc1ccc(NC(=O)CN2C(=O)NC3(CCCCC3C)C2=O)cc1S(=O)(=O)N1CCCCC1 (stereo unspecified)	none (no result: Runt-SMMHC FRET, Hck Nef HTS, Runt-CBFb FRET)
Cc1cc2c(c(=O)n1CC1CCCO1)C(c1ccco1)C(C#N)=C(N)O2 (stereo unspecified)	RanGTP-Imp inh 22.7, Runt-CBFb FRET 111.9 | YIC counter 14.1
CC(=O)Nc1cccc(C(=O)N/N=C/c2ccc(F)cc2)c1	RanGTP-Imp inh 22 | YIC counter inactive
COc1ccc(C)cc1NC(=O)CSc1nnc(-c2cc(C)[nH]n2)n1N	none (no result: Runt-SMMHC FRET, Hck Nef HTS, Runt-CBFb FRET)
Cc1onc(-c2c(F)cccc2Cl)c1C(=O)ONC(=O)c1ccco1	none
COc1ccccc1C(C)NCC(=O)NC(=O)NCc1ccco1 (stereo unspecified)	none (no result: Runt-SMMHC FRET, Hck Nef HTS, Runt-CBFb FRET)
CCOC(=O)/C(C#N)=C/c1c(N2CCN(c3ccc(OC)cc3)CC2)nc2c(C)cccn2c1=O	RanGTP-Imp inh 20.5 (no result: Runt-SMMHC FRET, Hck Nef HTS, Runt-CBFb FRET) | YIC counter inactive
CCCN1C2=C(C(=O)CC(C)(C)C2)C(c2ccc(F)cc2)C2=C1c1ccccc1C2=O (stereo unspecified)	none
COc1ccc(CCn2c(=N)c(C(=O)NC3CCCC3)cc3c(=O)n4ccccc4nc32)cc1OC	none (no result: Runt-SMMHC FRET, Hck Nef HTS, Runt-CBFb FRET)
O=c1[nH]c(S)c(/C=C2\C=Nc3ccccc32)s1	RanGTP-Imp inh inconclusive
O=C(Nc1ccc(OC(F)(F)F)cc1)c1ccc2nc[nH]c2c1	RanGTP-Imp inh 20.1 (no result: Runt-SMMHC FRET, Hck Nef HTS, Runt-CBFb FRET) | YIC counter inactive
CCOCCCNC(=O)c1cc(-c2ccc(Br)s2)nc2ccccc12	RanGTP-Imp inh 19 (no result: Runt-SMMHC FRET, Hck Nef HTS, Runt-CBFb FRET) | YIC counter 28
CC(C)CN(C(=O)c1cccs1)C1CCS(=O)(=O)C1 (stereo unspecified)	none (no result: Runt-SMMHC FRET, Hck Nef HTS, Runt-CBFb FRET)
COc1ccc(CN(C(=O)c2snc(C(N)=O)c2N)C(C(=O)NC(C)(C)C)c2ccco2)cc1 (stereo unspecified)	RanGTP-Imp inh inconclusive
COc1ccc(OC)c(N(CC(=O)O)S(=O)(=O)c2ccc(OC)c(OC)c2)c1	RanGTP-Imp inh 20.7 | YIC counter inactive
COc1ccccc1/C=C/c1nc(C#N)c(N(C)C)o1	RanGTP-Imp inh 28 (no result: Runt-SMMHC FRET, Hck Nef HTS, Runt-CBFb FRET) | YIC counter 13
CSc1ncccc1C(=O)OCC(=O)c1cc2ccccc2o1	RanGTP-Imp inh 19 | YIC counter inactive
CCN1CCc2c(sc(NC(=O)C3CCCCC3)c2C(=O)OC)C1	RanGTP-Imp inh 42.2 (no result: Runt-SMMHC FRET, Hck Nef HTS, Runt-CBFb FRET) | YIC counter inactive
COc1cccc(-c2coc3c(C)c4oc(=O)c(CC(=O)O)c(C)c4cc23)c1	RanGTP-Imp inh 23.6 (no result: Runt-SMMHC FRET, Hck Nef HTS, Runt-CBFb FRET) | YIC counter inactive
CCc1ccc(CNc2ccc3c(c2)ncn3C(C)(C)C)cc1	RanGTP-Imp inh 18 (no result: Runt-SMMHC FRET, Hck Nef HTS, Runt-CBFb FRET) | YIC counter inactive
Oc1ccc(/C=N/Nc2ccc3ccccc3c2)c(O)c1	RanGTP-Imp inh 16 | YIC counter inactive
CS(=O)(=O)N(CC(=O)N1CCCC1)Cc1ccc(Cl)c(Cl)c1	none (no result: Runt-SMMHC FRET, Hck Nef HTS, Runt-CBFb FRET)
CCOCC(=O)Nc1cc(Cl)c(OC)cc1OC	none
N#Cc1c(N)nc2c(c1-c1ccccc1)CCC2	RanGTP-Imp inh 28.9 | YIC counter 9.8
Cc1ccc(Nc2nc(-c3c(C)nc4ccccn34)cs2)cc1	RanGTP-Imp inh inconclusive
NS(=O)(=O)c1ccc(N=Nc2c[nH]c(=O)c(O)c2)cc1	RanGTP-Imp inh 28.1 | YIC counter inactive
O=C(Cn1c(=O)oc2ccccc21)Nc1nc(-c2ccccc2)cs1	none
CC(C)Sc1nc(N2CCOCC2)c2c(c1C#N)CC(C)(C)N(C)C2	RanGTP-Imp inh 27, Runt-SMMHC FRET 79 | YIC counter 39
C/C(=N\NC(=O)c1c(C)nc2ccccn12)c1ccc(O)cc1O	RanGTP-Imp inh 20.7 (no result: Runt-SMMHC FRET, Hck Nef HTS, Runt-CBFb FRET) | YIC counter 47.5
CCNc1nnc(CSc2nc3ccccc3s2)s1	RanGTP-Imp inh 18.4 | YIC counter inactive
COc1ccc2c(c1)O/C(=C\c1ccco1)C2=O	RanGTP-Imp inh 20.8, Runt-SMMHC FRET 61.2 | YIC counter 18.8
CCN1C(=O)/C(=C2\Sc3ccccc3N2CC)OC1=S	RanGTP-Imp inh 20.6 | YIC counter 36.3
O=c1[nH]c(-[n+]2ccc3ccccc3c2)c(/C=N/N=C(\[O-])c2ccccc2)s1	RanGTP-Imp inh 25 (no result: Runt-SMMHC FRET, Hck Nef HTS, Runt-CBFb FRET) | YIC counter inactive
